# Data from ChEMBL document CHEMBL1133010, “Structure-function studies of polymyxin B nonapeptide: implications to sensitization of gram-negative bacteria” (J Med Chem, 2000).
# Legend:
# Assay type in all cases: functional
# Escherichia coli [1] = assay: Inhibitory concentration required to displace dansyl-PMBN (0.55 uM) from maximal specific binding to Escherichia coli LPS
# In short: (§1)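 Fluorescence displacement assay. E. coli LPS (3 µg/mL, ~2 × 10^-7 M) in 5 mM HEPES pH 7.2 was pre-equilibrated with dansyl-PMBN (0.55 µM). Peptide was added stepwise at 5-min intervals from 1 × 10^-5 to 1 × 10^-3 M stocks. Fluorescence read at excitation 340 nm and emission 485 nm after each addition. Percent inhibition was plotted against concentration to give maximal and 50% displacement. 2-3 repeats.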
# Escherichia coli [2] = assay: Relative sensitizing activity against Escherichia coli was determined as a percent of pPMBN (50 ug/mL) as a control
# In short: (§2)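 Clinical isolates at 1 × 10^5 CFU per well, in ISB with a 2-fold serial dilution (1000-0.5 µg/mL) of novobiocin. Peptide added at 50 µg/mL final. Incubated 20 h at 37 °C and read by visible growth. Sensitizing activity is the fold drop in novobiocin MIC with versus without peptide, expressed as percent of that given by 50 µg/mL pPMBN.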
# Klebsiella pneumoniae = assay: Relative sensitizing activity against Klebsiella pneumoniae was determined as a percent of pPMBN (50 ug/mL) as a control; in short: as §2
# Escherichia coli [3] = assay: Maximal displacement of dansyl-PMBN from Escherichia coli LPS; in short: as §1
Compound,Activity (Escherichia coli [2]) [%],Activity (Klebsiella pneumoniae) [%],Imax (Escherichia coli [3]) [%],also measured
CC(C)C[C@@H]1NC(=O)[C@@H](Cc2ccccc2)NC(=O)[C@H](CCN)NC(=O)[C@@H](NC(=O)[C@H](CCN)NC(=O)[C@@H](N)[C@@H](C)O)CCNC(=O)[C@H]([C@@H](C)O)NC(=O)[C@H](CCCCN)NC(=O)[C@H](CCCCN)NC1=O [listing 1 of 2 here],,,,IC50 (Escherichia coli [1]; Escherichia coli): 12 µM
CC(C)C[C@@H]1NC(=O)[C@@H](Cc2ccccc2)NC(=O)[C@H](CCN)NC(=O)[C@H](CCN)NC(=O)[C@@H](NC(=O)[C@@H](N)[C@@H](C)O)CCNC(=O)[C@H]([C@@H](C)O)NC(=O)[C@H](CCN)NC(=O)[C@H](CCN)NC1=O [listing 1 of 2 here],7,5,,
CC(C)C[C@@H]1NC(=O)[C@@H](Cc2ccccc2)NC(=O)[C@H](CCCCN)NC(=O)[C@@H](NC(=O)[C@H](CCCCN)NC(=O)[C@@H](N)[C@@H](C)O)CCNC(=O)[C@H]([C@@H](C)O)NC(=O)[C@H](CCCCN)NC(=O)[C@H](CCCCN)NC1=O [listing 1 of 2 here],,,,IC50 (Escherichia coli [1]; Escherichia coli): 30 µM
CC(C)C[C@@H]1NC(=O)[C@@H](Cc2ccccc2)NC(=O)[C@@H](NC(=O)[C@H](CCN)NC(=O)[C@H](CCN)NC(=O)[C@@H](N)[C@@H](C)O)CCNC(=O)[C@H]([C@@H](C)O)NC(=O)[C@H](CCN)NC(=O)[C@H](CCN)NC1=O [listing 1 of 2 here],,,,IC50 (Escherichia coli [1]; Escherichia coli): 15 µM
CC(C)C[C@@H]1NC(=O)[C@@H](Cc2ccccc2)NC(=O)[C@H](CCN)NC(=O)[C@H](CCN)NC(=O)[C@@H](NC(=O)[C@@H](N)[C@@H](C)O)CCNC(=O)[C@H]([C@@H](C)O)NC(=O)[C@H](CCN)NC(=O)[C@H](CCN)NC1=O [listing 2 of 2 here],,,,IC50 (Escherichia coli [1]; Escherichia coli): 8 µM
CC(C)C[C@@H]1NC(=O)[C@@H](Cc2ccccc2)NC(=O)[C@H](CN)NC(=O)[C@@H](NC(=O)[C@H](CN)NC(=O)[C@@H](N)[C@@H](C)O)CNC(=O)[C@H]([C@@H](C)O)NC(=O)[C@H](CN)NC(=O)[C@H](CN)NC1=O,11,5,,
CC(C)C[C@H]1NC(=O)[C@@H](Cc2ccccc2)NC(=O)[C@@H](CCN)NC(=O)[C@H](NC(=O)[C@H](CCN)NC(=O)[C@@H](N)[C@@H](C)O)CCNC(=O)[C@H]([C@@H](C)O)NC(=O)[C@@H](CCCCN)NC(=O)[C@H](CCCCN)NC1=O,,,62,
CC(C)C[C@@H]1NC(=O)[C@@H](Cc2ccccc2)NC(=O)[C@H](CCCN)NC(=O)[C@@H](NC(=O)[C@H](CCCN)NC(=O)[C@@H](N)[C@@H](C)O)CCCNC(=O)[C@H]([C@@H](C)O)NC(=O)[C@H](CCCN)NC(=O)[C@H](CCCN)NC1=O [listing 1 of 2 here],,,,IC50 (Escherichia coli [1]; Escherichia coli): 25 µM
CC(C)C[C@@H]1NC(=O)[C@@H](Cc2ccccc2)NC(=O)[C@H](CCCCN)NC(=O)[C@@H](NC(=O)[C@H](CCCCN)NC(=O)[C@@H](N)[C@@H](C)O)CCNC(=O)[C@H]([C@@H](C)O)NC(=O)[C@H](CCCCN)NC(=O)[C@H](CCCCN)NC1=O [listing 2 of 2 here],5,3,,
CC(C)C[C@@H]1NC(=O)[C@@H](Cc2ccccc2)NC(=O)[C@H](CCCCN)NC(=O)[C@@H](NC(=O)[C@H](CCCCN)NC(=O)[C@@H](N)[C@@H](C)O)CCNC(=O)[C@H]([C@@H](C)O)NC(=O)[C@H](CCN)NC(=O)[C@H](CCN)NC1=O [listing 1 of 2 here],,,,IC50 (Escherichia coli [1]; Escherichia coli): 14 µM
CC(C)C[C@H]1NC(=O)[C@H](Cc2ccccc2)NC(=O)[C@@H](CCN=C(N)N)NC(=O)[C@H](NC(=O)[C@H](CCN=C(N)N)NC(=O)[C@@H](N)[C@@H](C)O)CCNC(=O)[C@H]([C@@H](C)O)NC(=O)[C@@H](CCN=C(N)N)NC(=O)[C@H](CCN=C(N)N)NC1=O,,,80,
CC(C)C[C@H]1NC(=O)[C@@H](Cc2ccccc2)NC(=O)[C@@H](NC(=O)[C@H](CCN)NC(=O)[C@H](CCN)NC(=O)[C@@H](N)[C@@H](C)O)CCNC(=O)[C@H]([C@@H](C)O)NC(=O)[C@@H](CCN)NC(=O)[C@H](CCN)NC1=O,,,45,
POLYMYXIN B [listing 1 of 2 here],,,,IC50 (Escherichia coli [1]): 0.5 µM
POLYMYXIN B [listing 2 of 2 here],,,100,
CC(C)C[C@@H]1NC(=O)[C@@H](Cc2ccccc2)NC(=O)[C@H](CCN=C(N)N)NC(=O)[C@@H](NC(=O)[C@H](CCN=C(N)N)NC(=O)[C@@H](N)[C@@H](C)O)CCNC(=O)[C@H]([C@@H](C)O)NC(=O)[C@H](CCN=C(N)N)NC(=O)[C@H](CCN=C(N)N)NC1=O,25,25,,
CC(C)C[C@@H]1NC(=O)[C@@H](Cc2ccccc2)NC(=O)[C@@H](NC(=O)[C@H](CCN)NC(=O)[C@H](CCN)NC(=O)[C@@H](N)[C@@H](C)O)CCNC(=O)[C@H]([C@@H](C)O)NC(=O)[C@H](CCN)NC(=O)[C@H](CCN)NC1=O [listing 2 of 2 here],4,5,,
CC(C)C[C@H]1NC(=O)[C@@H](Cc2ccccc2)NC(=O)[C@@H](CCCN)NC(=O)[C@H](NC(=O)[C@H](CCCN)NC(=O)[C@@H](N)[C@@H](C)O)CCCNC(=O)[C@H]([C@@H](C)O)NC(=O)[C@@H](CCCN)NC(=O)[C@H](CCCN)NC1=O,,,62,

Compound,Activity (Escherichia coli [2]) [%],Activity (Klebsiella pneumoniae) [%],Imax (Escherichia coli [3]) [%],also measured
CC(C)C[C@H]1NC(=O)[C@@H](Cc2ccccc2)NC(=O)[C@@H](CCN)NC(=O)[C@H](NC(=O)[C@H](CCN)NC(=O)[C@@H](N)[C@@H](C)O)CCNC(=O)[C@H]([C@@H](C)O)NC(=O)[C@@H](CCN)NC(=O)[C@H](CCN)NC1=O (stereo in doubt; form 2),,,80,
CC(C)C[C@@H]1NC(=O)[C@@H](Cc2ccccc2)NC(=O)[C@H](CCCCN)NC(=O)[C@@H](NC(=O)[C@H](CCCCN)NC(=O)[C@@H](N)[C@@H](C)O)CCCCNC(=O)[C@H]([C@@H](C)O)NC(=O)[C@H](CCCCN)NC(=O)[C@H](CCCCN)NC1=O,4,3,,
CC(C)C[C@@H]1NC(=O)[C@@H](Cc2ccccc2)NC(=O)[C@H](CCN)NC(=O)[C@@H](NC(=O)[C@H](CCN)NC(=O)[C@@H](N)[C@@H](C)O)CCCCNC(=O)[C@H]([C@@H](C)O)NC(=O)[C@H](CCN)NC(=O)[C@H](CCN)NC1=O,17,18,,
CC(C)C[C@@H]1NC(=O)[C@@H](Cc2ccccc2)NC(=O)[C@H](CCCCN)NC(=O)[C@@H](NC(=O)[C@H](CCCCN)NC(=O)[C@@H](N)[C@@H](C)O)CCNC(=O)[C@H]([C@@H](C)O)NC(=O)[C@H](CCN)NC(=O)[C@H](CCN)NC1=O [listing 2 of 2 here],9,13,,
CC(C)C[C@H]1NC(=O)[C@@H](Cc2ccccc2)NC(=O)[C@@H](CCCCN)NC(=O)[C@H](NC(=O)[C@H](CCCCN)NC(=O)[C@@H](N)[C@@H](C)O)CCNC(=O)[C@H]([C@@H](C)O)NC(=O)[C@@H](CCN)NC(=O)[C@H](CCN)NC1=O,,,64,
CC(C)C[C@H]1NC(=O)[C@H](Cc2ccccc2)NC(=O)[C@@H](CCN)NC(=O)[C@H](NC(=O)[C@H](CCN)NC(=O)[C@@H](N)[C@@H](C)O)CCNC(=O)[C@H]([C@@H](C)O)NC(=O)[C@@H](CCN)NC(=O)[C@H](CCN)NC1=O,,,64,
CC(C)C[C@H]1NC(=O)[C@@H](Cc2ccccc2)NC(=O)[C@@H](CN)NC(=O)[C@H](NC(=O)[C@H](CN)NC(=O)[C@@H](N)[C@@H](C)O)CNC(=O)[C@H]([C@@H](C)O)NC(=O)[C@@H](CN)NC(=O)[C@H](CN)NC1=O,,,64,
CC(C)C[C@H]1NC(=O)[C@@H](Cc2ccccc2)NC(=O)[C@@H](CCN)NC(=O)[C@H](NC(=O)[C@H](CCN)NC(=O)[C@@H](N)[C@@H](C)O)CCNC(=O)[C@H]([C@@H](C)O)NC(=O)[C@@H](CCN)NC(=O)[C@H](CCN)NC1=O (stereo in doubt; form 1),,,80,
CC(C)C[C@@H]1NC(=O)[C@@H](Cc2ccccc2)NC(=O)[C@H](CCN)NC(=O)[C@@H](NC(=O)[C@H](CCN)NC(=O)[C@@H](N)[C@@H](C)O)CCNC(=O)[C@H]([C@@H](C)O)NC(=O)[C@H](CCN)NC(=O)[C@H](CCN)NC1=O (stereo in doubt; form 2),96,93,,
CC(C)C[C@@H]1NC(=O)[C@H](Cc2ccccc2)NC(=O)[C@H](CCN)NC(=O)[C@@H](NC(=O)[C@H](CCN)NC(=O)[C@@H](N)[C@@H](C)O)CCNC(=O)[C@H]([C@@H](C)O)NC(=O)[C@H](CCN)NC(=O)[C@H](CCN)NC1=O,5,9,,
CC(C)C[C@H]1NC(=O)[C@@H](Cc2ccccc2)NC(=O)[C@@H](CCCCN)NC(=O)[C@H](NC(=O)[C@H](CCCCN)NC(=O)[C@@H](N)[C@@H](C)O)CCCCNC(=O)[C@H]([C@@H](C)O)NC(=O)[C@@H](CCCCN)NC(=O)[C@H](CCCCN)NC1=O,,,60,
CC(C)C[C@@H]1NC(=O)[C@@H](Cc2ccccc2)NC(=O)[C@H](CCCN)NC(=O)[C@@H](NC(=O)[C@H](CCCN)NC(=O)[C@@H](N)[C@@H](C)O)CCCNC(=O)[C@H]([C@@H](C)O)NC(=O)[C@H](CCCN)NC(=O)[C@H](CCCN)NC1=O [listing 2 of 2 here],2,6,,
CC(C)C[C@H]1NC(=O)[C@@H](Cc2ccccc2)NC(=O)[C@@H](CCN)NC(=O)[C@H](CCN)NC(=O)[C@@H](NC(=O)[C@@H](N)[C@@H](C)O)CCNC(=O)[C@H]([C@@H](C)O)NC(=O)[C@@H](CCN)NC(=O)[C@H](CCN)NC1=O,,,60,
CC(C)C[C@@H]1NC(=O)[C@@H](Cc2ccccc2)NC(=O)[C@H](CCN)NC(=O)[C@@H](NC(=O)[C@H](CCN)NC(=O)[C@@H](N)[C@@H](C)O)CCNC(=O)[C@H]([C@@H](C)O)NC(=O)[C@H](CCCCN)NC(=O)[C@H](CCCCN)NC1=O [listing 2 of 2 here],40,26,,
CC(C)C[C@H]1NC(=O)[C@@H](Cc2ccccc2)NC(=O)[C@@H](CCCCN)NC(=O)[C@H](NC(=O)[C@H](CCCCN)NC(=O)[C@@H](N)[C@@H](C)O)CCNC(=O)[C@H]([C@@H](C)O)NC(=O)[C@@H](CCCCN)NC(=O)[C@H](CCCCN)NC1=O,,,45,
CC(C)C[C@H]1NC(=O)[C@@H](Cc2ccccc2)NC(=O)[C@@H](CCN)NC(=O)[C@H](NC(=O)[C@H](CCN)NC(=O)[C@@H](N)[C@@H](C)O)CCCCNC(=O)[C@H]([C@@H](C)O)NC(=O)[C@@H](CCN)NC(=O)[C@H](CCN)NC1=O,,,60,
